Experimental data of several laboratories.
pEC50, pIC50, pKd, pKi: −log10 of the molar value.
ADRA2B: Alpha-2B adrenergic receptor (ADRA2B, Homo sapiens, UniProt P18089)
PIK3CG: Phosphatidylinositol 4,5-bisphosphate 3-kinase catalytic subunit gamma isoform (PIK3CG, Homo sapiens, UniProt P48736)

Structure (SMILES) | target | assay | conditions | endpoint | value
Cc1cc(Oc2ncccc2CN2CCN(c3ccc(Cl)cc3)CC2)ccc1-c1c(C)c(=O)[nH]c(=O)n1C | ADRA2B | ligand displacement, radioligand |  | pKi | 6.47
CCc1ccc(N=C2C(=O)N(Cc3ccccc3)c3ccccc32)cc1 | PIK3CG | enzyme activity, inhibitor, ADP detection |  | pIC50 | 8.68
Cc1cc(Oc2ncccc2CN2CCN(c3ccccn3)CC2)ccc1-c1c(C)c(=O)[nH]c(=O)n1C | ADRA2B | ligand displacement, radioligand |  | pKi | 6.57
CN1CCc2nc(NC(=O)C3=NN(c4ccc(F)cc4)C(C(N)=O)C3)sc2C1 (stereo not shown) | DDB1- and CUL4-associated factor 7 (Homo sapiens, UniProt P61962) | binding, SPR |  | pKd | < 4.15
NC(=O)C1=CN([C@@H]2O[C@H](COP(=O)(O)OP(=O)(O)OC[C@H]3O[C@@H](n4cnc5c(N)ncnc54)[C@H](OP(=O)(O)O)[C@@H]3O)[C@@H](O)[C@H]2O)C=CC1 | MECR (Homo sapiens, UniProt Q9BV79) | binding, ITC |  | pKd | 6.02
CC(C)C[C@H](NC(=O)[C@H](CC(C)C)NC(=O)[C@H](Cc1c[nH]c2ccccc12)NC(=O)[C@H](CCC(N)=O)NC(=O)[C@@H](NC(=O)[C@H](Cc1ccccc1)NC(=O)[C@H](CC(=O)O)NC(=O)[C@H](CCC(N)=O)NC(=O)[C@H](C)NC(=O)[C@H](C)NC(=O)[C@H](CCCNC(=N)N)NC(=O)[C@H](CCC(=O)O)NC(=O)[C@H](CC(=O)O)NC(=O)[C@H](CC(C)C)NC(=O)[C@H](Cc1ccc(O)cc1)NC(=O)[C@H](CCCCN)NC(=O)[C@H](CO)NC(=O)[C@H](Cc1ccc(O)cc1)NC(=O)[C@H](CC(=O)O)NC(=O)[C@H](CO)NC(=O)[C@@H](NC(=O)[C@H](Cc1ccccc1)NC(=O)[C@@H](NC(=O)CNC(=O)[C@H](CCC(N)=O)NC(=O)C(C)(C)NC(=O)[C@@H](N)Cc1c[nH]cn1)[C@@H](C)O)[C@@H](C)O)C(C)C)C(=O)N[C@@H](CC(=O)O)C(=O)NCC(=O)NCC(=O)N1CCC[C@H]1C(=O)N[C@@H](CO)C(=O)N[C@@H](CC(C)C)C(=O)N[C@@H](CCCNC(=N)N)C(=O)N[C@@H](Cc1c[nH]cn1)C(=O)N[C@@H](Cc1ccc(O)cc1)C(=O)N[C@@H](CC(C)C)C(=O)N[C@@H](CC(N)=O)C(=O)N[C@@H](CC(C)C)C(=O)N[C@H](C(=O)N[C@H](C(=O)N[C@@H](CCCNC(=N)N)C(=O)N[C@@H](CCC(N)=O)C(=O)N[C@@H](CCCNC(=N)N)C(=O)N[C@@H](Cc1ccc(O)cc1)C(N)=O)[C@@H](C)O)C(C)C | Neuropeptide Y receptor type 2 (NPY2R, Homo sapiens, UniProt P49146) | reporter gene, agonist, luciferase |  | pEC50 | 9.40
CCN1/C(=C/C(C)=O)Sc2ccc(F)cc21 | ADRA2B | ligand displacement, radioligand |  | pKi | 6.01
CCC(C(=O)N1C(=O)C(=Nc2ccc(Cl)cc2Br)c2ccccc21)c1ccccc1 (stereo not shown) | PIK3CG | enzyme activity, inhibitor, ADP detection |  | pIC50 | 7.55
Nc1ncnc2c1ncn2C1CCCC1 | Inositol-tetrakisphosphate 1-kinase (Homo sapiens, UniProt Q13572) | binding, ITC | pH 7.2 | pKd | 7.28
Cc1cc(Oc2ncccc2CN2CCN(C(c3ccccc3)c3ccccc3)CC2)ccc1-c1c(C)c(=O)[nH]c(=O)n1C | ADRA2B | ligand displacement, radioligand |  | pKi | 6.76
Cc1ccc(CN2C(=O)C(=Nc3cccc(C)c3)c3ccccc32)cc1 | PIK3CG | enzyme activity, inhibitor, ADP detection |  | pIC50 | 9.01
Cc1cc(Oc2ncccc2CN2CCN(c3cccc(Cl)c3Cl)CC2)ccc1-c1c(C)c(=O)[nH]c(=O)n1C | ADRA2B | ligand displacement, radioligand |  | pKi | 6.95
Cc1ccc(CN2C(=O)C(=Nc3c(C(C)C)cccc3C(C)C)c3ccccc32)cc1 | PIK3CG | enzyme activity, inhibitor, ADP detection |  | pIC50 | 7.73
